Data: ChEMBL document CHEMBL5154669, “G-Quadruplex DNA as a Target in Pathogenic Bacteria: Efficacy of an Extended Naphthalene Diimide Ligand and Its Mode of Action” (J Med Chem, 2022)

How the values were obtained:
Acinetobacter baumannii [1] = assay: Antimicrobial activity against Acinetobacter baumannii LMG 01041 assessed as inhibition of bacterial growth in presence of D11 incubated for 20 hrs; conditions: LMG 01041, 20 h
Klebsiella aerogenes [2] = assay: Antimicrobial activity against Enterobacter aerogenes LMG 02094 assessed as inhibition of bacterial growth in presence of D11 incubated for 20 hrs; conditions: LMG 02094, 20 h
Enterococcus faecium [3] = assay: Antimicrobial activity against Enterococcus faecium LMG 16003 assessed as inhibition of bacterial growth in presence of D11 incubated for 20 hrs; conditions: LMG 16003, 20 h
Salmonella enterica = assay: Bacteriostatic activity against Salmonella enterica LMG 07233 assessed as inhibition of bacterial growth; format: functional
Summary of the method: (§1)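 A standard MIC plate (128–2 μM, cMHB, 20 h, 37 °C) was read at OD600. Each well then seeded at 10% a fresh compound-free cMHB plate, grown another 20 h at 37 °C and read at OD600. No growth at the same concentration in both plates counted as bactericidal. Growth above the MIC counted as bacteriostatic. Done in triplicate.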

Staphylococcus aureus [4] = assay: Antibacterial activity against Staphylococcus aureus LMG 15975 assessed as inhibition of bacterial growth incubated for 20 hrs by CLSI based broth microdilution method; format: functional
Summary of the method: (§2)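 Broth microdilution in cation-adjusted Mueller-Hinton broth following CLSI guidelines. DMSO stocks were at 10 mM; compounds were twofold serially diluted over 128 to 2 μM. The inoculum was at 5 × 10⁵, prepared from colonies grown 20 h at 37 °C and adjusted to 0.5 McFarland. Plates ran 20 h at 37 °C with OD600 read-out. MIC was the lowest concentration inhibiting visible growth, in triplicate.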

Acinetobacter baumannii [5] = assay: Antibacterial activity against Acinetobacter baumannii LMG 01041 assessed as inhibition of bacterial growth incubated for 20 hrs by CLSI based broth microdilution method; format: functional
Summary of the method: as §2

Enterococcus faecalis [6] = assay: Bacteriostatic activity against Enterococcus faecalis V583 assessed as inhibition of bacterial growth; format: functional
Summary of the method: as §1

Staphylococcus aureus [7] = assay: Antimicrobial activity against Staphylococcus aureus LMG 8224 assessed as inhibition of bacterial growth in presence of D11 incubated for 20 hrs; conditions: LMG 8224, 20 h
[8] = system: Staphylococcus epidermidis; assay: Antibacterial activity against Staphylococcus epidermidis Tu3298 assessed as inhibition of bacterial growth incubated for 20 hrs by CLSI based broth microdilution method; format: functional
Summary of the method: as §2

Enterococcus faecalis [9] = assay: Antimicrobial activity against Enterococcus faecalis V583 assessed as inhibition of bacterial growth in presence of D11 incubated for 20 hrs; conditions: V583, 20 h
DNA [10] = assay: Stabilization of Staphylococcus aureus in G-quadruplex DNA GGGTTTGGGGCGGCGGTTGG assessed as melting temperature at 10 uM incubated for 16 hrs by […]; format: nucleic-acid assay
Summary of the method: (§3)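 Readout was CD melting, not FRET: 2.5 μM oligonucleotide in 10 mM lithium cacodylate pH 7.4 with KCl set per sequence (initial Tm 60-70 °C). Annealed 95 °C 5 min, cooled to room temperature over 4 h, then ligand 10 μM (4 equiv) equilibrated 16 h at 20 °C. Ellipticity at 260 nm tracked every 0.1 °C, 20-95 °C at 5 °C/min; Tm by van't Hoff two-state fit.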

DNA [11] = assay: Stabilization of Escherichia coli in G-quadruplex DNA GGG GCG GGG TGG GTT GG assessed as melting temperature at 10 uM incubated for 16 hrs by FRET method; format: nucleic-acid assay
Pseudomonas aeruginosa = assay: Bactericidal activity against Pseudomonas aeruginosa LMG 6395 assessed as inhibition of bacterial growth; format: functional
Summary of the method: as §1

Enterococcus faecalis [12] = assay: Antibacterial activity against Enterococcus faecalis V583 assessed as inhibition of bacterial growth incubated for 20 hrs by CLSI based broth microdilution method; format: functional
Summary of the method: as §2

Staphylococcus aureus [13] = assay: Antibacterial activity against Staphylococcus aureus LMG 8224 infected in Galleria mellonella assessed as survival at 5 to 10 mg/kg after 3 days; conditions: dose 5-10 mg/kg, time 3 day
DNA [14] = assay: Stabilization of Staphylococcus aureus in G-quadruplex DNA GGA AGG AGG GGT GAC AGG G assessed as melting temperature at 10 uM incubated for 16 hrs […]; format: nucleic-acid assay
Summary of the method: as §3

Klebsiella pneumoniae = assay: Antibacterial activity against Klebsiella pneumoniae LMG 20218 assessed as inhibition of bacterial growth incubated for 20 hrs by CLSI based broth microdilution method; format: functional
Summary of the method: as §2

Escherichia coli [15] = assay: Antibacterial activity against Escherichia coli LMG 8223 infected in Galleria mellonella assessed as survival at 5 to 10 mg/kg after 5 days; format: functional; conditions: dose 5-10 mg/kg, time 5 day
Summary of the method: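 Larvae, 20 per group, were infected with 10 µL of saline-washed bacteria into the left proleg: E. coli at 10⁶ CFU/worm and S. aureus at 10⁵ CFU/worm. After 1 h at 37 °C, the compound (5 or 10 mg/kg) was injected into the last right proleg. Controls were meropenem 5 mg/kg (E. coli), rifampicin 10 mg/kg (S. aureus) and NaCl 0.9%. Mortality was followed over 5 d at 37 °C.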

Enterococcus faecalis [16] = assay: Antibacterial activity against Enterococcus faecalis LMG 16216 assessed as inhibition of bacterial growth incubated for 20 hrs by CLSI based broth microdilution method; format: functional
Summary of the method: as §2

Escherichia coli [17] = assay: Antibacterial activity against Escherichia coli LMG 8223; format: functional, organism-based; conditions: DDE = dose-dependent effect
Summary of the method: (§4)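 Cultures were inoculated at 2% and grown at 37 °C, with OD600 read every 5 min for 8 h. NDI-10 was added at exponential-phase onset (~3 h). Concentrations were 32, 16, 8 and 4 μM for E. coli, and 16, 8, 4 and […] μM for the Gram-positive strains.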

Enterococcus faecium [18] = assay: Antibacterial activity against Enterococcus faecium LMG 16003; format: functional, organism-based; conditions: DDE = dose-dependent effect
Summary of the method: as §4

Bacillus cereus = assay: Antibacterial activity against Bacillus cereus ATCC 10987; format: functional, organism-based; conditions: DDE = dose-dependent effect
Summary of the method: as §4

Klebsiella aerogenes [19] = assay: Antibacterial activity against Enterobacter aerogenes LMG 02094 assessed as inhibition of bacterial growth incubated for 20 hrs by CLSI based broth microdilution method; format: functional
Summary of the method: as §2

DNA [20] = assay: Stabilization of Staphylococcus aureus in G Quadruplex DNA GGGGCTAATTGGGGCTGGTGG assessed as melting at 10 uM incubated for 16 hrs temperature by […]; format: nucleic-acid assay
Summary of the method: as §3

DNA [21] = assay: Stabilization of Staphylococcus aureus in G-quadruplex DNA GGA AGG AGG GGT GAC AGG G assessed as change in melting temperature at 10 uM incubated for 16 hrs by […]; format: nucleic-acid assay
Summary of the method: as §3

Staphylococcus aureus [22] = assay: Antibacterial activity against Staphylococcus aureus LMG 8224 assessed as inhibition of bacterial growth incubated for 20 hrs by CLSI based broth microdilution method; format: functional
Summary of the method: as §2

DNA [23] = assay: Stabilization of Escherichia coli in G-quadruplex DNA GGT GGG GAG GGG TAA GGG G assessed as change in melting temperature at 10 uM incubated for 16 hrs by FRET method; format: nucleic-acid assay; conditions: in the assay text read “by CD melting method” for “by FRET method”
Summary of the method: as §3

In the case of `CN(C)CCCn1c(=O)c2ccc3c(=O)n(CCCN(C)C)c(=O)c4c5[nH]c6ccccc6[nH]c5c(c1=O)c2c34.O=C(O)C(F)(F)F.O=C(O)C(F)(F)F`, the MIC (Acinetobacter baumannii [1]) is reported as 8 µM, the MIC (Klebsiella aerogenes [2]) is reported as 8 µM and the MIC (Enterococcus faecium [3]) is reported as 4 µM. It also gave an MIC (Salmonella enterica) of 128 µM, an MIC (Staphylococcus aureus [4]) of 16 µM and an MIC (Acinetobacter baumannii [5]) of 64 µM. For the same compound, the MIC (Enterococcus faecalis [6]) was 64 µM, the MIC (Staphylococcus aureus [7]) was 16 µM and the MIC [8] was 16 µM. For the same compound, the MIC (Enterococcus faecalis [9]) was 4 µM, the Tm (DNA [10]) was > 95 °C and the Tm (DNA [11]) was 82.5 °C. It also gave an MIC (Pseudomonas aeruginosa) of 128 µM, an MIC (Enterococcus faecalis [12]) of 4 µM and an Activity (Staphylococcus aureus [13]) of 70%. The Tm (DNA [14]) was > 95 °C, the MIC (Klebsiella pneumoniae) was > 128 µM and the Activity (Escherichia coli [15]) was 90%. For the same compound, the MIC (Enterococcus faecalis [16]) was 4 µM, the Activity (Escherichia coli [17]) was “Dde” and the Activity (Enterococcus faecium [18]) was “Dde”. The Activity (Bacillus cereus) was “Dde”, the MIC (Klebsiella aerogenes [19]) was 32 µM and the Tm (DNA [20]) was 88.3 °C. For the same compound, the ΔTm (DNA [21]) was > 30.8 °C, the MIC (Staphylococcus aureus [22]) was 16 µM and the ΔTm (DNA [23]) was 31 °C.
